In ChEMBL document CHEMBL3085685, “In vitro and in vivo antileishmanial and trypanocidal studies of new N-benzene- and N-naphthalenesulfonamide derivatives” (J Med Chem, 2013):
Active and inactive are the calls of the source. The rule behind the calls is not given here.

Key:
[1] = Cytotoxicity against mouse J774 cells assessed as reduction of cell viability after 24 hrs by resazurin dye-based fluorometric analysis
Summary of the method: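 J774 macrophages in RPMI 1640 with 10% heat-inactivated FBS, seeded at 5 × 10^4 cells/well and attached 24 h at 37 °C, 5% CO2. Medium swapped for drug dilutions for 24 h. Then 2.5 mM resazurin stock added for 3 h, fluorescence read at 535 nm excitation / 590 nm emission. Triplicate; CC50 from probit analysis.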

Leishmania amazonensis [2] = experiment: Leishmanicidal activity against extracellular promastigote stage of Leishmania amazonensis MHOM/Br/79/Maria assessed as reduction of parasite load after 48 hrs by resazurin dye-based fluorometric analysis; type: functional, organism-based
Summary of the method: (§1)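 Log-phase promastigotes cultured in Schneider's medium with 20% heat-inactivated FBS at 26 °C, 2.5 × 10^5 per well. DMSO-dissolved compounds added as 2-fold serial dilutions, final DMSO ≤0.2% (v/v), 48 h at 26 °C. Growth read by 2.5 mM resazurin stock, fluorescence 535/590 nm. Triplicate; IC50 by probit analysis.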

Leishmania guyanensis = experiment: Leishmanicidal activity against extracellular promastigote stage of Leishmania guyanensis 141/93 assessed as reduction of parasite load after 48 hrs by resazurin dye-based fluorometric analysis; type: functional, organism-based; summary of the method: as §1
Leishmania braziliensis = experiment: Leishmanicidal activity against extracellular promastigote stage of Leishmania braziliensis 2903 assessed as reduction of parasite load after 48 hrs by resazurin dye-based fluorometric analysis; type: functional, organism-based; summary of the method: as §1
Leishmania infantum [3] = experiment: Leishmanicidal activity against extracellular promastigote stage of Leishmania infantum MCAN/ES/96/BCN150 assessed as reduction of parasite load after 48 hrs by resazurin dye-based fluorometric analysis; type: functional, organism-based; summary of the method: as §1
Trypanosoma cruzi [4] = experiment: Trypanocidal activity against extracellular epimastigote stage of Trypanosoma cruzi CL-B5 assessed as reduction of parasite load after 72 hrs by CPRG-based colorimetric analysis
[5] = Cytotoxicity against mouse NCTC-929 cells assessed as reduction of cell viability after 24 hrs by resazurin dye-based […]
Summary of the method: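 NCTC clone 929 fibroblasts in DMEM with 10% FBS and 2 mM L-glutamine, plated at 3 × 10^4 cells/well and grown overnight at 37 °C, 5% CO2. Compounds in fresh medium for 24 h, then 2 mM resazurin solution added for 3 h. Absorbance read at 570 and 595 nm; CC50 taken as 50% viability loss versus untreated cells, by probit analysis.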

Trypanosoma cruzi [6] = experiment: Trypanocidal activity against bloodstream trypomastigote stage of Trypanosoma cruzi Y infected in BALB/c mouse assessed as reduction of survival rate at 10 mg/kg/day, ip qd administered for 5 days measured daily until day 30 post-infection; type: functional, organism-based
Summary of the method: (§2)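 Female BALB/c mice (20–24 g) infected ip with 10^4 Y-strain bloodstream trypomastigotes; only parasitemic animals used. Compounds dissolved in DMSO, freshly diluted in propylene glycol, given ip at 10 mg/kg/day for 5 days from 5 dpi, with an untreated group. Parasitemia counted by Pizzi–Brener in 5 μL tail blood at 5, 8, 10 dpi; mortality checked daily to 30 dpi.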

Trypanosoma cruzi [7] = experiment: Trypanocidal activity against bloodstream trypomastigote stage of Trypanosoma cruzi Y infected in BALB/c mouse assessed as reduction of parasitemia at 10 mg/kg/day, ip qd administered for 5 days measured on day 10 post-infection by microscopic analysis relative to control; type: functional; parameters: scale not given: the % may be the effect or the level left; conditions: route intraperitoneal; summary of the method: as §2
Trypanosoma cruzi [8] = experiment: Trypanocidal activity against bloodstream trypomastigote stage of Trypanosoma cruzi Y infected in BALB/c mouse assessed as reduction of parasitemia at 10 mg/kg/day, ip qd administered for 3 days measured on day 8 post-infection by microscopic analysis relative to control; type: functional; parameters: scale not given: the % may be the effect or the level left; conditions: route intraperitoneal; summary of the method: as §2
Leishmania amazonensis [9] = experiment: Leishmanicidal activity against intracellular amastigote stage of Leishmania amazonensis MHOM/Br/79/Maria infected in mouse J774 cells assessed as reduction of parasite load after 48 hrs by resazurin dye-based fluorometric analysis; type: functional, organism-based; conditions: j774
Summary of the method: (§3)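 J774 macrophages (5 × 10^4/well) infected with stationary promastigotes at 1:10, 24 h at 33 °C then 24 h at 37 °C, 5% CO2, and washed free of promastigotes. Then 2-fold serial dilutions in triplicate for 48 h at 37 °C. Cells lysed with RPMI with 0.048% HEPES and 0.006% SDS, transformed in Schneider's 3 days at 26 °C, resazurin 3 h, fluorescence 535/590 nm.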

Leishmania infantum [10] = experiment: Leishmanicidal activity against intracellular amastigote stage of Leishmania infantum MCAN/ES/96/BCN150 infected in mouse J774 cells assessed as reduction of parasite load after 48 hrs by resazurin dye-based fluorometric analysis; type: functional, organism-based; conditions: j774; summary of the method: as §3
[11] = Selectivity index, ratio of CC50 for mouse NCTC-929 cells to IC50 for extracellular epimastigote stage of Trypanosoma cruzi CL-B5; type: functional
Trypanosoma cruzi [12] = experiment: Trypanocidal activity against intracellular amastigote stage of Trypanosoma cruzi CL-B5 infected in mouse NCTC-929 cells assessed as reduction of parasite load after 7 days by CPRG-based colorimetric analysis; conditions: Trypanosoma cruzi, CL-B5, NCTC-929, 168 h; read-out: IC50
[13] = Leishmania amazonensis, MHOM/Br/79/Maria, 48 h, read-out: IC50
[14] = Leishmania guyanensis, 141/93, 48 h, read-out: IC50
[15] = Leishmania braziliensis, 2903, 48 h, read-out: IC50
[16] = Leishmania infantum, MCAN/ES/96/BCN150, 48 h, read-out: IC50
[17] = Trypanosoma cruzi, CL-B5, 72 h, read-out: IC50

| Compound | CC50 at 24 h [1] | IC50 (Leishmania amazonensis [2]; [13]) | IC50 (Leishmania guyanensis; [14]) | IC50 (Leishmania braziliensis; [15]) | IC50 (Leishmania infantum [3]; [16]) | CC50 at 24 h [5] | IC50 (Trypanosoma cruzi [4]; [17]) | other results |
| --- | --- | --- | --- | --- | --- | --- | --- | --- |
| O=S(=O)(Nc1nccc2ccccc12)c1ccccc1 | ≥ 300 µM | 93.5 µM | 93.5 µM | 162 µM | – | – | – | IC50 (Leishmania infantum [3]): Not Active |
| O=S(=O)(Nc1ccc2[nH]ncc2c1)c1ccc(F)cc1 | ≥ 300 µM | 116 µM | 102 µM | 86.6 µM | 65.4 µM | – | – | IC50 (Trypanosoma cruzi [4]): Not Active |
| O=C(Cn1ccnc1[N+](=O)[O-])NCc1ccccc1 [BENZNIDAZOLE] | ≥ 300 µM | – | – | – | – | > 194 µM | – | – |
| O=S(=O)(c1cccc2ccccc12)N1CCc2ccccc2C1 | ≥ 300 µM | – | – | – | – | > 310 µM | 114 µM | IC50 (Leishmania amazonensis [2]): Not Active; IC50 (Leishmania guyanensis): Not Active; IC50 (Leishmania braziliensis): Not Active; IC50 (Leishmania infantum [3]): Not Active |
| Cc1cc2cc(NS(=O)(=O)c3cccc4ccccc34)ccc2[nH]1 | 24.6 µM | 7.4 µM | 13.6 µM | 11.6 µM | 11.9 µM | – | – | – |
| O=S(=O)(Nc1ccc2nccnc2c1)c1ccc(Cl)cc1 | 23.8 µM | 46.2 µM | 25.9 µM | 80.9 µM | 51.5 µM | – | – | – |
| O=[N+]([O-])c1ccc(S(=O)(=O)Nc2nccc3ccccc23)cc1 | 41.3 µM | 27 µM | 24.6 µM | 42.5 µM | 39.5 µM | – | 136 µM | – |
| O=S(=O)(Nc1ccc2nccnc2c1)c1ccc(F)cc1 | 43.9 µM | 14.2 µM | 29.8 µM | 13.4 µM | 33.4 µM | – | – | – |
| O=[N+]([O-])c1ccc(S(=O)(=O)Nc2cnccn2)cc1 | ≥ 300 µM | – | 84.2 µM | 61.5 µM | – | 317 µM | 76.1 µM | Activity (Trypanosoma cruzi [6]): inactive; Activity (Trypanosoma cruzi [7]): 57%; Activity (Trypanosoma cruzi [8]): 14%; IC50 (Leishmania amazonensis [9]): Not Active; IC50 (Leishmania infantum [10]): Not Active; Ratio CC50/IC50 [11]: >4.7; IC50 (Leishmania amazonensis [2]): Not Active; IC50 (Trypanosoma cruzi [12]): 224 µM |
| O=[N+]([O-])c1ccc(S(=O)(=O)Nc2ccc3ncsc3c2)cc1 | ≥ 300 µM | 89.6 µM | 53.7 µM | 31 µM | 85.5 µM | – | – | IC50 (Trypanosoma cruzi [4]): Not Active |
| Cc1cc2cc(NS(=O)(=O)c3ccc([N+](=O)[O-])cc3)ccc2[nH]1 | 132 µM | 15.8 µM | 19.6 µM | 16.8 µM | 35.2 µM | – | – | – |
| O=S(=O)(Nc1ccc2[nH]ncc2c1)c1cccc2ccccc12 | 30 µM | 37.7 µM | 52.8 µM | 39.7 µM | 37.3 µM | – | – | – |
| O=S(=O)(Nc1ccc2cn[nH]c2c1)c1ccc(F)cc1 | ≥ 300 µM | 108 µM | 96.3 µM | 88.8 µM | 94.8 µM | 223 µM | 1.3 µM | Activity (Trypanosoma cruzi [6]): inactive; Activity (Trypanosoma cruzi [7]): 44%; Activity (Trypanosoma cruzi [8]): -50%; IC50 (Leishmania amazonensis [9]): Not Active; IC50 (Leishmania infantum [10]): Not Active; Ratio CC50/IC50 [11]: >196.9; IC50 (Trypanosoma cruzi [12]): 28.5 µM |
